Assay results: paper PMC2904523 (Journal of medicinal chemistry, 2010)

Assays:
[1] = test system: RT of HIV-1DH012 (lysate); assay: RT enzymatic inhibition; format: biochemical; details: RT from HIV-1DH012 lysate; Figure 3; average of three assays
Procedure, shortened: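 Reverse transcriptase came from a lysate of HIV-1DH012, a primary viral isolate. Enzyme activity was measured at various test compound concentrations with a commercial colorimetric HIV-1 RT kit, following the manufacturer's protocol. Each value is the average of three independent assays.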

[2] = test system: HIV-1 IIIB; assay: HIV growth inhibition assay in H9 lymphocytes; details: for EC50 (concentration that causes 50% inhibition of HIV-1 IIIB replication): HIV-1 IIIB in H9 cells, Panacos, average of three independent assays; for selectivity ratio at 6 days: human, SI (selective index) = CC50/EC50, HIV-1 IIIB in H9 cells

SMILES | RT inhibition activity [1] | EC50 (concentration that causes 50% inhibition of HIV-1 IIIB replication) [2] | selectivity ratio at 6 days [2]
Cc1cc(C#N)cc(C)c1Oc1nc(Nc2ccc(C#N)cc2)nc(N)c1Br [Compound 4, etravirine, reference compound] | potently inhibited RT activity | – | –
Cc1cc(Br)cc(C)c1Oc1cc(Nc2ccc(C#N)cc2)c([N+](=O)[O-])cc1[N+](=O)[O-] [Compound 19, 5-(4″-Bromo-2″,6″-dimethylphenoxy)-N-(4′-cyanophenyl)-2,4-dinitrsoaniline] | – | sub-micromolar level | –
Cc1cccc(C)c1Oc1cc(Nc2ccc(C#N)cc2)c([N+](=O)[O-])cc1[N+](=O)[O-] [Compound 20, N-(4′-Cyanophenyl)-5-(2″,6″-dimethylphenoxy)-2,4-dinitroaniline] | – | sub-micromolar level | 113 to 313
Cc1cc(C)c(Oc2cc(Nc3ccc(C#N)cc3)c([N+](=O)[O-])cc2[N+](=O)[O-])c(C)c1 [Compound 22, N-(4′-Cyanophenyl)-2,4-dinitro-5-(2″,4″,6″-trimethylphenoxy)aniline] | – | sub-micromolar level | 113 to 313
Cc1cc(Br)cc(C)c1Oc1ccc([N+](=O)[O-])c(Nc2ccc(C#N)cc2)c1 [Compound 24, 5-(4″-Bromo-2″,6″-dimethylphenoxy)-N-(4′-cyanophenyl)-2-nitroaniline] | – | sub-micromolar level | 113 to 313
Cc1cc(C#N)cc(C)c1Oc1ccc([N+](=O)[O-])c(Nc2ccc(C#N)cc2)c1 [Compound 26, 5-(4″-Cyano-2″,6″-dimethylphenoxy)-N-(4′-cyanophenyl)-2-nitroaniline] | – | sub-micromolar level | –
Cc1cc(Br)cc(C)c1Oc1cc(Nc2ccc(C#N)cc2)c(N)cc1N [Compound 32, 5-(4″-Bromo-2″,6″-dimethylphenoxy)-N^1-(4′-cyanophenyl)benzene-1,2,4-triamine] | – | sub-micromolar level | –
Cc1cc(C#N)cc(C)c1Oc1cc(Nc2ccc(C#N)cc2)c(N)cc1N [Compound 34, 5-(4″-Cyano-2″,6″-dimethylphenoxy)-N^1-(4′-cyanophenyl)benzene-1,2,4-triamine] | potently inhibited RT activity | – | –
Cc1cc(Br)cc(C)c1Oc1cc(Nc2ccc(C#N)cc2)c(N)cc1[N+](=O)[O-] [Compound 36, 5-(4″-Bromo-2″,6″-dimethylphenoxy)-N^1-(4′-cyanophenyl)-4-nitrobenzene-1,2-diamine] | – | – | > 2800
Cc1cc(C#N)cc(C)c1Oc1cc(Nc2ccc(C#N)cc2)c(N)cc1[N+](=O)[O-] [Compound 37, 5-(4″-Cyano-2″,6″-dimethylphenoxy)-N^1-(4′-cyanophenyl)-4-nitrobenzene-1,2-diamine] | potently inhibited RT activity | – | –
